Results on 19 compounds are retold here after ChEMBL document CHEMBL3792340, “Novel benzylidenephenylpyrrolizinones with pleiotropic activities potentially useful in Alzheimer's disease treatment” (Eur J Med Chem, 2016).

Data set [1] in a line: Antioxidant activity assessed as DPPH radical scavenging activity after 30 mins by microplate reader method. It counts as physicochemical. Put shortly:
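Compounds diluted from DMSO stock into absolute ethanol, incubated with 100 μM DPPH for 30 min at room temperature in the dark; absorbance at 517 nm. Scavenging % = (Acontrol−Asample)/Acontrol×100 versus vehicle control.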
Background: The DPPH test is a chemical assay of radical scavenging.

A short description of data set [2]: Antioxidant activity assessed as nitric oxide radical scavenging activity at 40 uM after 3 hrs by Griess assay. Type of data set: physicochemical. Put shortly:
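Sodium nitroprusside (50 mM stock in phosphate buffer pH 7.4) mixed with test compound and phosphate buffer, incubated 3 h at 37.4 °C. Aliquot diluted with Griess reagent, absorbance read after 20 min at 546 nm. Inhibition = (Acontrol−Atest)/Acontrol×100; triplicate.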
A general note: Griess reagent forms a coloured azo dye with nitrite.

The nature of data set [3]: Metal chelating activity of the compound assessed as formation of copper complex at 50 uM after 10 mins by UV-visible spectroscopy. Type of data set: physicochemical. Put shortly:
(§1)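 Compound in methanol (from 50 mM DMSO stock) at 50 μM mixed with equimolar CuCl2 or FeCl2, 10 min at room temperature; spectra scanned 230–600 nm at 298 K. Difference spectra obtained by subtracting the metal-alone spectrum from the mixture spectrum.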

A short description of data set [4]: Metal chelating activity of the compound assessed as formation of iron complex at 50 uM after 10 mins by UV-visible spectroscopy. Type of data set: physicochemical. Put shortly:
as §1

The target in data set [5] is Amyloid-beta precursor protein (Homo sapiens) (UniProt P05067). The data set can be described thus: Inhibition of Amyloid beta (1 to 42) (unknown origin) self aggregation at 10 uM measured every 5 mins with shake for 15 secs by ThT fluorescence assay relative to control. Put shortly: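 Aβ1-42 (85 μL at 250 μg/mL) with thioflavin T (10 μL at 2 mM) and compound (1 μL of 1 mM) in 100 μL kit buffer; control without compound plus blanks. Fluorescence at 37 °C every 5 min, 15 s shaking between reads, Ex/Em 440/484 nm. Inhibition = 100 − (IFi/IFo×100).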

The nature of data set [6]: Cytotoxicity against human KB cells assessed as inhibition of cell proliferation at 10^-5 M after 72 hrs by MTS assay relative control. Type of data set: cell-based. An outline of the steps: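 KB nasopharyngeal carcinoma cells in D-MEM with 10% fetal calf serum and antibiotics under 5% CO2; 1000 cells/well, treated 24 h after plating with compounds in DMSO (1% final), exposed 72 h. MTS read at 490 nm; inhibition = (1−OD treated/OD control)×100, triplicate.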

The nature of data set [7]: Antioxidant activity assessed as FeCl2-induced lipoperoxidation at 40 uM incubated for 2 hrs in dark by ferric thiocyanate method.
Data set [8] is described as follows: Half life in 10 mM phosphate buffer at 20 uM at pH 7.4 at 25 degC by UHPLC analysis. It counts as physicochemical. An outline of the steps: (§2)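 20 μM compound (from 10 mM DMSO stock) in 10 mM phosphate buffer pH 7.4, ionic strength 150 mM with KCl, at 25 °C, n=3. Sampled at 6 times over 0 to 5 or 8 h by UHPLC-PDA on a C18 column with water/acetonitrile gradient (0.01% formic acid). Half-life from exponential regression of disappearance versus time.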

Data set [9] in a line: Binding affinity to Cu2+ assessed as dissociation constant after 10 to 60 mins by UV-visible spectra analysis. An outline of the steps: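 In methanol–10 mM Tris pH 7.4 (8:2 v/v), compound 0–200 μM incubated with or without CuCl2 50 μM; scans 230–600 nm after 10 and 60 min. Absorbance difference at each compound's specific wavelength gave complex and free-ligand concentrations using the saturation maximum and stoichiometry from Job plots (total 100 μM, varying mole fraction).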

The nature of data set [10]: Binding affinity to Cu2+ assessed as association constant after 10 to 60 mins by UV-visible spectra analysis. An outline of the steps: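 Ligand titration in methanol–10 mM Tris pH 7.4 (8:2, v/v): compound 0 to 200 μM incubated with or without CuCl2 (50 μM), room temperature. Scanned 230–600 nm at 10 and 60 min. Difference spectra (mixture minus compound) read at each compound's specific wavelength give bound complex and free ligand, using stoichiometry from Job plots at 100 μM total.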

The nature of data set [11]: Permeability of the compound at 100 uM at pH 7.4 after 4 hrs by PAMPA-BBB assay.
Data set [12] can be described thus: Chemical stability in 10 mM phosphate buffer at 20 uM at pH 7.4 at 25 degC after 5 hrs by UHPLC analysis. It counts as physicochemical. The settings on record: pH 7.4, 5 h. Put shortly:
as §2

Chain of Amyloid-beta precursor protein (Homo sapiens) (P05067 whole entry): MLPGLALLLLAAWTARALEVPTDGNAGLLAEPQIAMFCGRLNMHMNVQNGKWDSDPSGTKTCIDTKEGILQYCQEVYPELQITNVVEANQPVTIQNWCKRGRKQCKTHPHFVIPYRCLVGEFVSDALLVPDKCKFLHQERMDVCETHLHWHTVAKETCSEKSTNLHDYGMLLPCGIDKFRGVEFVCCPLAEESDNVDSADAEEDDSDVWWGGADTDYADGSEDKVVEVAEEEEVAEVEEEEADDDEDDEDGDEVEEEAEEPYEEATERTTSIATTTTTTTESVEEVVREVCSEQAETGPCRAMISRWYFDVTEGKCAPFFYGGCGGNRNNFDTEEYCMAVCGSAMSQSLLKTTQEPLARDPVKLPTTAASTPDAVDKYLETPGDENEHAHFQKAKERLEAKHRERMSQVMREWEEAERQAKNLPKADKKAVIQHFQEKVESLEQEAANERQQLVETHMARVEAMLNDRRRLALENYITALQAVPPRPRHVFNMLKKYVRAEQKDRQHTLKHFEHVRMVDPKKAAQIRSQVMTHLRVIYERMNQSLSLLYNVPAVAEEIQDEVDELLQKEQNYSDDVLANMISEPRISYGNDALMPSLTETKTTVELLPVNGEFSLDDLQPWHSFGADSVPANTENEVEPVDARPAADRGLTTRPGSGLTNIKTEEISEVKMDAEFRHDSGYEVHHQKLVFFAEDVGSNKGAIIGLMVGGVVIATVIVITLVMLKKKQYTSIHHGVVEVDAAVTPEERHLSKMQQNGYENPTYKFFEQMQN

In the case of `COc1cc(C2/C(=C\c3cc(OC)c(O)c(OC)c3)C(=O)c3cccn32)ccc1O` (centres undefined), in data set [1], the EC50 (commonly the concentration needed to bring the measured effect to its halfway point) came out at 246 µM. Also, the Activity in data set [2] was 35.3%; in data set [3], “Not Active”; in [4] it was “Not Active”. The inhibition (commonly the change of the read-out against control, counted positive when it falls) in data set [5] came to 30.1%. In addition, the inhibition at 72 h, 10 µM in data set [6] came to 0%. Also, in [7], the peroxidation % was 70.4%.

Consider `Cc1c(C)c2c(c(C)c1O)CCC(C)(C(=O)O)O2` (centres undefined) [TROLOX], for which the EC50 in [1] was determined as 18.2 µM.

Consider `COc1cc(C2/C(=C\c3cc(OC)c(OC)c(OC)c3)C(=O)c3cccn32)ccc1O` (centres undefined), for which the half-maximal effective concentration (EC50) in data set [1] was over 250 µM. Moreover, the figures for the Activity in data set [2], in [3] and in [4] were 32.6%, “Not Active” and “Not Active”, respectively. The compound also returned an inhibition in data set [5] of 23.6%. Moreover, the peroxidation % in [7] was 67.1%.

With `COc1ccc(/C=C2/C(=O)c3cccn3C2c2ccc(OC)c(O)c2)cc1O` (centres undefined), in [1], the EC50 is over 250 µM. The figures for the Activity in [2], in data set [3] and in [4] were 53.7%, “Active” and “Active”, respectively. Also, in data set [5], the inhibition was determined as 8.4%. In addition, the inhibition at 72 h, 10 µM in data set [6] was determined as 24%. The peroxidation % in data set [7] was determined as 71%.

As for `COc1cc(/C=C/C(=O)CC(=O)/C=C/c2ccc(O)c(OC)c2)ccc1O` [CURCUMIN], the EC50 in data set [1] was 19.2 µM. Moreover, the Activity was 60.4% in data set [2], “Active” in [3] and “Active” in [4]. Moreover, the inhibition at 72 h, 10 µM in data set [6] stood at 83%.

For `COc1ccc(C2/C(=C\c3ccc(O)c(O)c3)C(=O)c3cccn32)cc1O` (centres undefined), the EC50 in data set [1] was found to be 12.8 µM. In addition, the values for the Activity in data set [2], in data set [3] and in [4] were 57.5%, “Active” and “Active”, respectively. In data set [5], this compound displayed an inhibition of 24.9%. Besides, the inhibition at 72 h, 10 µM in data set [6] amounted to 0%. For the same compound, the half-life (usually the time needed for the level to fall by half in the phase considered) at 20 µM in data set [8] was 714 min. The Kd (in general, the constant that tells how readily two partners part at equilibrium) in data set [9] came to 70.5 µM. Besides, the logKa in [10] was 4.15. Moreover, the peroxidation % in [7] was found to be 51.3%.

`COc1cc(/C=C2/C(=O)c3cccn3C2c2ccccc2)ccc1O` (centres undefined): the EC50 in data set [1] was over 250 µM. Moreover, the Activity in data set [2] was 51.7%; in [3] it was “Not Active”. The same compound had an inhibition in [5] of 14.5%. The inhibition at 72 h, 10 µM in data set [6] came out at 24%. The peroxidation % in data set [7] was 67.4%.

For `O=C1/C(=C/c2ccccc2)C(c2ccccc2)n2cccc21` (centres undefined), the Activity in data set [2] came out at 34.4%. Further, in [5], the inhibition was 1.4%. In data set [6], the inhibition at 72 h, 10 µM was determined as 41%. Further, the peroxidation % in [7] worked out at 55.1%.

In the case of `COc1ccc(/C=C2/C(=O)c3cccn3C2c2ccc(O)c(OC)c2)c(OC)c1` (centres undefined), the 50% effective concentration (EC50) in data set [1] was over 250 µM. For the same compound, the Activity in [2] is given as 40.3%; in data set [3], “Not Active”; in data set [4], “Not Active”. This compound showed an inhibition in [5] of 6%. Besides, the inhibition at 72 h, 10 µM in data set [6] amounted to 38%. Also, in data set [7], the peroxidation % is recorded as 67.5%.

In the case of `Cn1c(=O)c2[nH]cnc2n(C)c1=O.O` [THEOPHYLLINE], in data set [11], the “log Pe” value is reported as under -6.

Regarding `COc1cc(C2/C(=C\c3ccc(OCc4ccccc4)c(OCc4ccccc4)c3)C(=O)c3cccn32)ccc1OCc1ccccc1` (centres undefined), the concentration giving a half-maximal response (EC50) in data set [1] was over 250 µM. For the same compound, the Activity in [2] was 30.7%. In data set [5], this compound gave an inhibition of 4.2%. Further, the inhibition at 72 h, 10 µM in data set [6] turned out to be 0%. The peroxidation % in data set [7] was 92.8%.

Turning to `O=C1/C(=C/c2ccc(O)c(O)c2)C(c2ccc(O)c(O)c2)n2cccc21` (centres undefined), the half-maximal effective concentration (EC50) in [1] turned out to be 9.6 µM. Further, the Activity in data set [2] is 47.1%; in data set [3], “Active”; in [4], “Active”. Moreover, in data set [5], the inhibition amounted to 27%. Besides, the inhibition at 72 h, 10 µM in data set [6] amounted to 0%. The half-life at 20 µM in [8] is 384 min. Besides, in [9], the Kd was 19.9 µM. Moreover, the logKa in [10] turned out to be 4.7. For the same compound, the peroxidation % in data set [7] was determined as 47%.

Turning to `O=C1/C(=C/c2ccc(O)c(O)c2)C(c2ccccc2)n2cccc21` (centres undefined), the concentration for a half-maximal effect (EC50) in data set [1] came to 12.6 µM. The Activity is on record as 65.6% in data set [2], “Active” in data set [3] and “Active” in [4]. In addition, in data set [5], the inhibition worked out at 28.7%. Besides, the inhibition at 72 h, 10 µM in data set [6] is 0%. The Stability result in data set [12] is recorded as “Stable”. In addition, the dissociation constant (Kd) in [9] was determined as 2.2 µM. Further, the logKa in data set [10] turned out to be 5.65. Also, the peroxidation % in [7] was found to be 57%.

Consider `COc1ccc(C2/C(=C\c3ccc(O)c(OC)c3)C(=O)c3cccn32)cc1O` (centres undefined), for which the 50% effective concentration (EC50) in [1] is 99.5 µM. For the same compound, the figures for the Activity in data set [2], in data set [3] and in data set [4] were 55.1%, “Active” and “Active”, respectively. In addition, the inhibition in [5] worked out at 12.8%. The inhibition at 72 h, 10 µM in data set [6] was 29%. Also, the peroxidation % in data set [7] amounted to 56.4%.

Turning to `COc1ccc(/C=C2/C(=O)c3cccn3C2c2ccc(O)c(OC)c2)cc1O` (centres undefined), the EC50 in data set [1] is over 250 µM. Besides, the Activity is 57.7% in data set [2], “Not Active” in data set [3] and “Not Active” in [4]. For the same compound, in data set [5], the inhibition worked out at 15.9%. For the same compound, the inhibition at 72 h, 10 µM in data set [6] was 0%. For the same compound, the peroxidation % in data set [7] is 58.2%.

As for `COc1cc(C2/C(=C\c3ccc(O)c(O)c3)C(=O)c3cccn32)ccc1O` (centres undefined), in data set [1], the EC50 worked out at 12 µM. The values for the Activity in [2], in [3] and in data set [4] were 58%, “Active” and “Active”, respectively. In data set [5], the inhibition was 26.1%. The inhibition at 72 h, 10 µM in [6] worked out at 0%. In [8], this compound gave a half-life at 20 µM of 408 min. Also, in data set [9], the Kd came out at 22.1 µM. Besides, in data set [10], the logKa was 4.65. For the same compound, the peroxidation % in data set [7] is reported as 50.6%.

For the compound `O=c1c(O)c(-c2ccc(O)c(O)c2)oc2cc(O)cc(O)c12` [QUERCETIN], the Activity in [2] is 70.7%.

`COc1cc(/C=C/C(=O)O)ccc1O` [FERULATE]: the EC50 in data set [1] was found to be 43.2 µM. Also, in data set [2], the Activity is listed as 46.4%. Further, the peroxidation % in [7] worked out at 47%.

Take `COc1cc(/C=C2/C(=O)c3cccn3C2c2ccc(O)c(OC)c2)ccc1O` (centres undefined): the concentration giving a half-maximal response (EC50) in data set [1] was 101 µM. The Activity in data set [2] was 57%; in data set [3], “Active”; in [4], “Active”. The compound also displayed an inhibition in [5] of 10.4%. For the same compound, the inhibition at 72 h, 10 µM in data set [6] was determined as 0%. For the same compound, the peroxidation % in data set [7] amounted to 48.5%.
